These results are taken from ChEMBL document CHEMBL1126990, “Design and synthesis of 18F-labeled neurotoxic analogs of MPTP” (J Med Chem, 1993).

What all share (format): ADME
The species named for series [1] is Rattus norvegicus. The experiment in a line: Maximal rate (Vmax) for oxidation by rat liver MAO. The essentials:
(§1)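 Rat liver MAO (crude P2 mitochondrial fraction from adult male Wistar rats, in pH 7.4 phosphate buffer) incubated with substrate at 30 μM to 5 mM; colorimetric detection of H2O2 formed. Blanks contained 0.1 mM pargyline. Vmax and Km from linear regression of Lineweaver-Burk plots; means ± SE of n separate experiments; ANOVA with post-hoc Scheffe test.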

For series [2], the system named is MAO. The experiment in a line: Michaelis-Menten constant (Km) for oxidation by rat liver MAO. The essentials:
as §1

A short description of series [3]: Ratio between Vmax and Km. The essentials: as §1
A short description of series [4]: separate experiments, n=5). The essentials: as §1
The species entered for series [5] is Rattus norvegicus. The experiment in a line: Maximal rate (Vmax) for oxidation by rat liver MAO (results are means of number of separate experiments, n=5). The essentials: as §1

One may read the Vmax as the top rate of the reaction or transport when substrate is in excess. Usually Km stands for the concentration of substrate that gives half-maximal velocity. In the case of `CN1CC=C(c2ccccc2CO)CC1`, the Vmax in series [1] is 273 nM hr-1 (mg of protein)-1. Moreover, in series [2], the Km was determined as 370 µM. Besides, the Ratio in series [3] is given as 0.74.

In the case of `CN1CC=C(c2ccccc2CCl)CC1`, the Km in series [4] turned out to be 186 µM. For the same compound, the Vmax in series [5] is reported as 231 nM hr-1 (mg of protein)-1. Moreover, the Ratio in series [3] worked out at 1.24.
